In paper PMC7089611 (Febs Letters, 2012):

B1: N245–382: truncated C‐terminal domain of the HCoV‐229E N protein, extended C‐terminal tail that includes residue 382 (protein)
chain: QKPRWKRQPNDDVTSNVTQCFGPRDLDHNFGSAGVVANGVKAKGYPQFAELVPSTAAMLFDSHIVSKESGNTVVLTFTTRVTVPKDHPHLGKFLEELNAFTREMQQHPLLNPSALEFNPSQTSPATAEPVRDEVSIET
modifications: left off: His6, C-terminal, state not stated
B2: N245–370: truncated C‐terminal domain of the HCoV‐229E N protein, extended C‐terminal tail that includes residue 370 (protein)
chain: QKPRWKRQPNDDVTSNVTQCFGPRDLDHNFGSAGVVANGVKAKGYPQFAELVPSTAAMLFDSHIVSKESGNTVVLTFTTRVTVPKDHPHLGKFLEELNAFTREMQQHPLLNPSALEFNPSQTSPAT
modifications: left off: His6, C-terminal, state not stated
B3: N245–376: truncated C‐terminal domain of the HCoV‐229E N protein, extended C‐terminal tail that includes residue 376 (protein)
chain: QKPRWKRQPNDDVTSNVTQCFGPRDLDHNFGSAGVVANGVKAKGYPQFAELVPSTAAMLFDSHIVSKESGNTVVLTFTTRVTVPKDHPHLGKFLEELNAFTREMQQHPLLNPSALEFNPSQTSPATAEPVRD
modifications: left off: His6, C-terminal, state not stated
B4: N245–389: truncated C‐terminal domain of the HCoV‐229E N protein, extended C‐terminal tail that includes residue 389 (protein)
chain: QKPRWKRQPNDDVTSNVTQCFGPRDLDHNFGSAGVVANGVKAKGYPQFAELVPSTAAMLFDSHIVSKESGNTVVLTFTTRVTVPKDHPHLGKFLEELNAFTREMQQHPLLNPSALEFNPSQTSPATAEPVRDEVSIETDIIDEVN
modifications: left off: His6, C-terminal, state not stated

Key:
[1] = Secondary structural content by CD spectroscopy; format: physicochemical; conditions: 25 °C, protein 5 μM, 50 mM Tris–HCl pH 7.5, 150 mM NaCl, 0.1% β‐mercaptoethanol, CDSSTR
[2] = format: physicochemical; conditions: CD at 220 nm, protein 7 μM, 50 mM Tris–HCl pH 7.5, 150 mM NaCl, 0.1% β‐mercaptoethanol
[3] = tested on: C‐terminal domain of the HCoV‐229E N protein; assay: Sedimentation velocity analytical ultracentrifugation: self-association; format: binding; conditions: N245–389 in the absence of the C‐terminal tail peptide
Procedure, shortened: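 C-terminal His6-tagged N-protein domain (residues 245–389) was bacterially expressed (1 mM IPTG, 37 °C, 6 h) and purified on Ni–NTA. Runs were at 20 °C and 42,000 rpm, read at 280 nm every 420 s, at 50, 30 and 10 μM protein in 50 mM Tris–HCl pH 7.5, 150 mM NaCl, 0.1% β-mercaptoethanol. Data were fit to a continuous size distribution (0.1–20.0 S).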

Molecule | Disordered (random coil) content [1] [%] | Helix content [1] [%] | Sheet content [1] [%] | Turn content [1] [%] | melting temperature (Tm) [2] | S-value of dimer ([3]; 20 °C, dimer) | S-value of octamer ([3]; 20 °C, octamer) | S-value of tetramer ([3]; 20 °C, tetramer) | molecular mass corresponding to S-value, dimer ([3]; dimer) [kDa] | molecular mass corresponding to S-value, octamer ([3]; octamer) [kDa] | molecular mass corresponding to S-value, tetramer ([3]; tetramer) [kDa]
B1 | 13 | 43 | 25 | 19 | above 70 °C | – | – | – | – | – | –
B2 | 17 | 46 | 23 | 14 | 36.2 °C | – | – | – | – | – | –
B3 | 15 | 47 | 22 | 16 | 36.7 °C | – | – | – | – | – | –
B4 | 13 | 45 | 26 | 16 | above 70 °C | approximately 2.85 | ~7.75 | ~5.30 | 31 | 131 | 69
